# Results reported in ChEMBL document CHEMBL1136958, “Design and optimization of renin inhibitors: Orally bioavailable alkyl amines” (Bioorg Med Chem Lett, 2009).
# Active and inactive are the calls of the source. The calls are words filed in the database; no cut-off is given here.
# What was measured:
# Renin [1] = biological target: T1, Renin (Homo sapiens, UniProt P00797); assay: Inhibition of human recombinant renin
# T1 sequence (P00797 whole entry): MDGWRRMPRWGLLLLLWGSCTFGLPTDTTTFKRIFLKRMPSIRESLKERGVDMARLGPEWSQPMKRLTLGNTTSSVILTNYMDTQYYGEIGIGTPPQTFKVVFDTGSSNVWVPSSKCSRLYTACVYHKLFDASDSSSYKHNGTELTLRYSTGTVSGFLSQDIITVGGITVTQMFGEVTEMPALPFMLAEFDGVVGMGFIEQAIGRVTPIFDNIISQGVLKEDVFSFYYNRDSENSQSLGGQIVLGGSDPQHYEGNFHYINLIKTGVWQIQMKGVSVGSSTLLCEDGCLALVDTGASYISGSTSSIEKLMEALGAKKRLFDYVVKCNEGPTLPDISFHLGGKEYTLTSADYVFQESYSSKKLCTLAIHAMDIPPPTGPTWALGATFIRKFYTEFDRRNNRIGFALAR
# Renin [2] = biological target: T1, Renin; assay: Inhibition of human recombinant renin in presence of human plasma by competitive radioimmunoassay; type: cell-free
# in vivo = conditions: rat, po
# [3] = Tmax in rat at 10 mg/kg, po and 2 mg/kg, iv; type: ADME, organism-based; conditions: in vivo
# Procedure, shortened: (§1)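 Rats dosed with the fumarate salt at 10 mg/kg by oral route and 2 mg/kg intravenously. Plasma concentrations measured over time, and PK parameters derived from them.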
# [4] = AUC (infinity) in rat at 10 mg/kg, po and 2 mg/kg, iv; type: ADME, organism-based; conditions: plasma; procedure, shortened: as §1
# [5] = Clearance in rat at 2 mg/kg, iv; type: ADME, organism-based; design: dose 2 mg/kg, route intravenous; conditions: in vivo; procedure, shortened: as §1
# [6] = Volume of distribution at steady state in rat at 10 mg/kg, po and 2 mg/kg, iv; type: ADME, organism-based; conditions: in vivo, read-out: Vdss
# [7] = Half life in rat at 10 mg/kg, po and 2 mg/kg, iv; type: ADME, organism-based; conditions: in vivo; procedure, shortened: as §1
# [8] = Cmax in rat at 10 mg/kg, po and 2 mg/kg, iv; type: ADME, organism-based; conditions: in vivo; procedure, shortened: as §1
# [9] = Oral bioavailability in rat at 10 mg/kg; type: ADME, organism-based; conditions: in vivo; procedure, shortened: as §1
# [10] = AUC (0 to t) in rat at 10 mg/kg, po and 2 mg/kg, iv; type: ADME, organism-based; conditions: plasma; procedure, shortened: as §1
# [11] = biological target: Voltage-gated inwardly rectifying potassium channel KCNH2 (Homo sapiens, UniProt Q12809); assay: Inhibition of human ERG by patch clamp assay
# Macaca fascicularis [12] = organism: Macaca fascicularis; assay: Terminal half life in cynomolgus monkey; conditions: in vivo, read-out: beta t1/2 (converted)
# Macaca fascicularis [13] = assay: Oral bioavailability in cynomolgus monkey; conditions: in vivo
# [14] = Solubility in water; type: physicochemical
# [15] = Oral bioavailability in dog; type: ADME, organism-based, Canis lupus familiaris; conditions: in vivo
# [16] = Terminal half life in dog; type: ADME, organism-based, Canis lupus familiaris; conditions: in vivo, read-out: beta t1/2 (converted)
# Rattus norvegicus = assay: Antihypertensive activity in double transgenic rat model assessed as reduction in blood pressure at 60 mg/kg, po administered on day 2 and day 3 after vehicle treatment on day 1; type: functional, organism-based; design: dose 60 mg/kg
# Procedure, shortened: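 Telemetered double transgenic rats carrying human angiotensinogen and human renin genes (n = 4). Vehicle given on day 1 with blood pressure monitored over 24 h. Oral gavage at 60 mg/kg at t = 24 h and 48 h, with blood pressure followed continuously by telemetry.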
# Chain of Voltage-gated inwardly rectifying potassium channel KCNH2 (Q12809 whole entry): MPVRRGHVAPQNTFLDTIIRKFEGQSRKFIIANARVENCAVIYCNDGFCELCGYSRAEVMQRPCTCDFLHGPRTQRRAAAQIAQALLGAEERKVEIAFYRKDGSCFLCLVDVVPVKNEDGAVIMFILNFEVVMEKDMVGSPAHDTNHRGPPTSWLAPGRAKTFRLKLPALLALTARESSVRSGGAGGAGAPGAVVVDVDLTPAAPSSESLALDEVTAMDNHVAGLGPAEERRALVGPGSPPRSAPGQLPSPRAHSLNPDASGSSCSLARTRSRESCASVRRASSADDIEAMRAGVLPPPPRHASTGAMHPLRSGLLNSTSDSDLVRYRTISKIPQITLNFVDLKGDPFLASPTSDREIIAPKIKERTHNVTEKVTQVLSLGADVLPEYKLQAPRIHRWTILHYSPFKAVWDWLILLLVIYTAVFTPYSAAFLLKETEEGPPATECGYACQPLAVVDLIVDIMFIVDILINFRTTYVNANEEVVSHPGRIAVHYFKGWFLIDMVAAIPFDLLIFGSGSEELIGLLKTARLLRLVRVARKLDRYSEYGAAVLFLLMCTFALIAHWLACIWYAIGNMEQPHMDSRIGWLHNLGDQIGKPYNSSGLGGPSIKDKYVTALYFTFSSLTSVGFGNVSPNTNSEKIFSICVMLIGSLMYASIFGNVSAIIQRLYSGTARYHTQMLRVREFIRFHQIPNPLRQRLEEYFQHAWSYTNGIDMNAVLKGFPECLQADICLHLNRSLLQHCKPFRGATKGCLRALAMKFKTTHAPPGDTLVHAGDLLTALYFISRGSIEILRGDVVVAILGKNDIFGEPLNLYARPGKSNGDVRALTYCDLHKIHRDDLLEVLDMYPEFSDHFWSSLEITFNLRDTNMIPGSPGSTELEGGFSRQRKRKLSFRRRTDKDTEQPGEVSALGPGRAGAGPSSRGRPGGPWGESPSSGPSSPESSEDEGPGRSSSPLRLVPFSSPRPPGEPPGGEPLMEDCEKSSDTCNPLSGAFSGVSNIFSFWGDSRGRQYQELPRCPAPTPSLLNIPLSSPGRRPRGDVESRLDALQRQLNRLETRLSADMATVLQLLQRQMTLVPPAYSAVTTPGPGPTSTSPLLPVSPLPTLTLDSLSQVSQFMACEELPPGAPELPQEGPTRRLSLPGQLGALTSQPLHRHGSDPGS
smiles,measurement,setting,value
CNC[C@H](CC1CCCCC1)NC(=O)N1CCC[C@@H]([C@@H](OCCCOC)c2cccc(Cl)c2Cl)C1,IC50,Renin [1],609 nM
CCc1cccc([C@](O)(CCCCOC)[C@@H]2CCCN(C(=O)N[C@H](CNC)CC3CCCCC3)C2)c1,IC50,Renin [2],285 nM
same,IC50,Renin [1],9 nM
COCCCOc1cc(C[C@@H](C[C@H](N)[C@@H](O)C[C@H](C(=O)NCC(C)(C)C(N)=O)C(C)C)C(C)C)ccc1OC,bioavailability,in vivo,2.4%
CCOCCCO[C@@H](c1cccc(F)c1)[C@@H]1CCCN(C(=O)N[C@H](CNC)CC2CCCCC2)C1,IC50,Renin [2],84 nM
same,IC50,Renin [1],11 nM
CCOCCCO[C@@H](c1ccccc1)[C@@H]1CCCN(C(=O)N[C@H](CNC)CC2CCCCC2)C1,IC50,Renin [2],447 nM
same,IC50,Renin [1],40 nM
CCOCCCO[C@@H](c1cccc(Cl)c1)[C@@H]1CCCN(C(=O)N[C@H](CNC)CC2CCCCC2)C1,IC50,Renin [1],4 nM
CCOCCCC[C@@](O)(c1ccccc1)[C@@H]1CCCN(C(=O)N[C@H](CN)CC2CCCCC2)C1,IC50,Renin [2],490 nM
same,IC50,Renin [1],38 nM
CNC[C@H](CC1CCCCC1)NC(=O)N1CCC[C@@H]([C@@](O)(CCCCOC)c2cccc(Cl)c2)C1 [listing 1 of 2 here],IC50,Renin [2],13 nM
CCOCCCC[C@@](O)(c1ccccc1)[C@@H]1CCCN(C(=O)N[C@H](CNC)CC2CCCCC2)C1.O=C(O)/C=C/C(=O)O,Tmax,[3],3 h
same,AUC(0-inf),[4],833 ng·h/mL
same,clearance,[5],79 mL/min/kg
same,Vd,[6],55 L/kg
same,half-life,[7],8.7 h
same,Cmax,[8],135 ng/mL
same,bioavailability,[9],48.3%
same,AUC(0-t),[10],745 ng·h/mL
CCNC[C@H](CC1CCCCC1)NC(=O)N1CCC[C@@H]([C@@](O)(CCCCOC)c2cccc(Cl)c2)C1,IC50,Renin [2],154 nM
same,IC50,Renin [1],6 nM
CNC[C@H](CC1CCCCC1)NC(=O)N1CCC[C@@H]([C@@](O)(CCCCOC)c2cccc(Cl)c2)C1.O=C(O)/C=C/C(=O)O,Tmax,[3],3.3 h
same,AUC(0-inf),[4],530 ng·h/mL
same,clearance,[5],33 mL/min/kg
same,IC50,[11],> 30000 nM
same,Cmax,[8],73 ng/mL
same,bioavailability,[9],12.9%
same,half-life,Macaca fascicularis [12],16 h
same,bioavailability,Macaca fascicularis [13],17%
same,solubility,[14],> 1000 µg/mL
same,bioavailability,[15],38%
same,half-life,[16],16 h
CNC[C@H](CC1CCCCC1)NC(=O)N1CCC[C@@H]([C@@](O)(CCCCOC)c2cccc(F)c2)C1,IC50,Renin [2],47 nM
same,IC50,Renin [1],3 nM
CNC[C@H](CC1CCCCC1)NC(=O)N1CCC[C@@H]([C@@](O)(CCCCOC)c2cccc(Cl)c2F)C1.O=C(O)/C=C/C(=O)O,Tmax,[3],4.3 h
same,AUC(0-inf),[4],254 ng·h/mL
same,clearance,[5],30 mL/min/kg
same,Vd,[6],16 L/kg
same,half-life,[7],8 h
same,Cmax,[8],28 ng/mL
same,bioavailability,[9],5.5%
CNC[C@H](CC1CCCCC1)NC(=O)N1CCC[C@@H]([C@@](O)(CCCCOC)c2cc(F)cc(Cl)c2)C1,IC50,Renin [2],28 nM
same,IC50,Renin [1],0.9 nM
COCCCC[C@@](O)(c1ccccc1)[C@@H]1CCCN(C(=O)N[C@H](CN)CC2CCCCC2)C1.O=C(O)/C=C/C(=O)O,Tmax,[3],2.3 h
same,AUC(0-inf),[4],192 ng·h/mL
same,clearance,[5],46 mL/min/kg
same,Vd,[6],56 L/kg
same,half-life,[7],5.1 h
same,Cmax,[8],28 ng/mL
same,bioavailability,[9],7.5%
same,AUC(0-t),[10],221 ng·h/mL
CNC[C@H](CC1CCCCC1)NC(=O)N1CCC[C@@H]([C@@](O)(CCCCOC)c2cccc(C)c2)C1,IC50,Renin [2],67 nM
same,IC50,Renin [1],2.5 nM
CNC[C@H](CC1CCCCC1)NC(=O)N1CCC[C@@H]([C@@](O)(CCCCOC)c2ccccc2Cl)C1,IC50,Renin [2],151 nM
same,IC50,Renin [1],7 nM
CNC[C@H](CC1CCCCC1)NC(=O)N1CCC[C@@H]([C@@](O)(CCCCOC)c2cccc(OC)c2)C1,IC50,Renin [2],88 nM
same,IC50,Renin [1],13 nM
CNC[C@H](CC1CCCCC1)NC(=O)N1CCC[C@@H]([C@@](O)(CCCCOC)c2cccc(F)c2)C1.O=C(O)/C=C/C(=O)O,Tmax,[3],2.7 h
same,AUC(0-inf),[4],510 ng·h/mL
same,clearance,[5],59 mL/min/kg
same,half-life,[7],9.6 h
same,Cmax,[8],83 ng/mL
same,bioavailability,[9],21.1%
same,AUC(0-t),[10],433 ng·h/mL
CNC[C@H](CC1CCCCC1)NC(=O)N1CCC[C@@H]([C@@](O)(CCCCOC)c2cccc(C(F)(F)F)c2)C1,IC50,Renin [2],389 nM
same,IC50,Renin [1],7 nM
CNC[C@H](CC1CCCCC1)NC(=O)N1CCC[C@@H]([C@@](O)(CCCCOC)c2cccc(F)c2F)C1,IC50,Renin [2],20 nM
same,IC50,Renin [1],0.14 nM
CNC[C@H](CC1CCCCC1)NC(=O)N1CCC[C@@H]([C@@H](OCCCO)c2cccc(Cl)c2)C1,IC50,Renin [1],764 nM
COCCCOc1cc(C[C@@H](C[C@H](N)[C@@H](O)C[C@H](C(=O)NCC(C)(C)C(N)=O)C(C)C)C(C)C)ccc1OC.COCCCOc1cc(C[C@@H](C[C@H](N)[C@@H](O)C[C@H](C(=O)NCC(C)(C)C(N)=O)C(C)C)C(C)C)ccc1OC.O=C(O)/C=C/C(=O)O [ALISKIREN FUMARATE],Tmax,[3],0.1 h
same,AUC(0-inf),[4],31 ng·h/mL
same,clearance,[5],55 mL/min/kg
same,Cmax,[8],4 ng/mL
same,bioavailability,[9],1.2%
CCOCCCO[C@@H](c1cccc(Cl)c1)[C@@H]1CCCN(C(=O)N[C@H](CN)CC2CCCCC2)C1,IC50,Renin [2],190 nM
same,IC50,Renin [1],5.5 nM
CNC[C@H](CC1CCCCC1)NC(=O)N1CCC[C@@H]([C@@](O)(CCCCO)c2cccc(Cl)c2)C1,IC50,Renin [2],315 nM
same,IC50,Renin [1],21 nM
COCCCC[C@@](O)(c1ccccc1)[C@@H]1CCCN(C(=O)N[C@H](CN)CC2CCCCC2)C1,IC50,Renin [2],165 nM
same,IC50,Renin [1],21 nM
CNC[C@H](CC1CCCCC1)NC(=O)N1CCC[C@@H]([C@@](O)(CCCCOC)c2cccc(C#N)c2)C1,IC50,Renin [2],86 nM
same,IC50,Renin [1],37 nM
CNC[C@H](CC1CCCCC1)NC(=O)N1CCC[C@@H]([C@@](O)(CCCCOC)c2cccc(OC(F)(F)F)c2)C1,IC50,Renin [1],69 nM
CCOCCCC[C@@](O)(c1ccccc1)[C@@H]1CCCN(C(=O)N[C@H](CNC)CC2CCCCC2)C1,IC50,Renin [2],162 nM
same,IC50,Renin [1],16 nM
CNC[C@H](CC1CCCCC1)NC(=O)N1CCC[C@@H]([C@@](O)(CCCCOC)c2ccccc2)C1,IC50,Renin [2],64 nM
same,IC50,Renin [1],7 nM
CNC[C@H](CC1CCCCC1)NC(=O)N1CCC[C@@H]([C@@](O)(CCCCOC)c2cccc(Br)c2)C1,IC50,Renin [2],12 nM
same,IC50,Renin [1],0.13 nM
CNC[C@H](CC1CCCCC1)NC(=O)N1CCC[C@@H]([C@@](O)(CCCCOC)c2cc(C)ccc2F)C1,IC50,Renin [2],67 nM
same,IC50,Renin [1],3.5 nM
CCOCCCO[C@@H](c1cccc(Cl)c1Cl)[C@@H]1CCCN(C(=O)N[C@H](CNC)CC2CCCCC2)C1,IC50,Renin [1],125 nM
CNC[C@H](CC1CCCCC1)NC(=O)N1CCC[C@@H]([C@@](O)(CCCCOC)c2ccccc2F)C1,IC50,Renin [2],61 nM
same,IC50,Renin [1],4 nM
CCOCCCO[C@@H](c1ccccc1)[C@@H]1CCCN(C(=O)N[C@H](CNC)CC2CCCCC2)C1.O=C(O)/C=C/C(=O)O,Tmax,[3],3 h
same,AUC(0-inf),[4],882 ng·h/mL
same,clearance,[5],59 mL/min/kg
same,Vd,[6],22 L/kg
same,Cmax,[8],91 ng/mL
same,bioavailability,[9],35.8%
COCCCO[C@@H](c1ccccc1)[C@@H]1CCCN(C(=O)N[C@H](CN)CC2CCCCC2)C1,IC50,Renin [1],308 nM
CNC[C@H](CC1CCCCC1)NC(=O)N1CCC[C@@H]([C@@H](OCCCOC)c2cccc(F)c2)C1,IC50,Renin [1],58 nM
CNC[C@H](CC1CCCCC1)NC(=O)N1CCC[C@@H]([C@@](O)(CCCCOC)c2cccc(Cl)c2)C1 [listing 2 of 2 here],Activity,Rattus norvegicus,Active
CCOCCCO[C@@H](c1ccccc1)[C@@H]1CCCN(C(=O)N[C@H](CN)CC2CCCCC2)C1,IC50,Renin [1],55 nM
COCCCC[C@@](O)(c1cccc(Cl)c1)[C@@H]1CCCN(C(=O)N[C@H](CNCC(F)(F)F)CC2CCCCC2)C1,IC50,Renin [2],1400 nM
same,IC50,Renin [1],46 nM
CNC[C@H](CC1CCCCC1)NC(=O)N1CCC[C@@H]([C@@H](OCCCOC)c2cccc(Cl)c2F)C1,IC50,Renin [2],369 nM
same,IC50,Renin [1],39 nM
CNC[C@H](CC1CCCCC1)NC(=O)N1CCC[C@@H]([C@@](O)(CCCCOC)c2ccccc2)C1.O=C(O)/C=C/C(=O)O,Tmax,[3],2 h
same,AUC(0-inf),[4],689 ng·h/mL
same,clearance,[5],66 mL/min/kg
same,Cmax,[8],101 ng/mL
same,bioavailability,[9],33.6%
same,AUC(0-t),[10],547 ng·h/mL
CNC[C@H](CC1CCCCC1)NC(=O)N1CCC[C@@H]([C@@](O)(CCCCOC)c2cccc(Cl)c2F)C1,IC50,Renin [2],27 nM
same,IC50,Renin [1],0.1 nM
